Reference: publication PMC4148159 (Journal of Medicinal Chemistry, 2014)

Key:
LPA4 [1] = target: T1, LPA4 (Mus musculus, UniProt Q8BLG2); experiment: Ca2+ mobilization antagonist screen against LPA 18:1, LPA4; format: cell-based, human; details: coapplied with LPA 18:1
LPA3 [2] = target: T2, LPA3 (Homo sapiens, UniProt Q9UBY5); experiment: Ca2+ mobilization antagonist screen against LPA 18:1, LPA3; format: cell-based
T2 sequence (Q9UBY5 1-353): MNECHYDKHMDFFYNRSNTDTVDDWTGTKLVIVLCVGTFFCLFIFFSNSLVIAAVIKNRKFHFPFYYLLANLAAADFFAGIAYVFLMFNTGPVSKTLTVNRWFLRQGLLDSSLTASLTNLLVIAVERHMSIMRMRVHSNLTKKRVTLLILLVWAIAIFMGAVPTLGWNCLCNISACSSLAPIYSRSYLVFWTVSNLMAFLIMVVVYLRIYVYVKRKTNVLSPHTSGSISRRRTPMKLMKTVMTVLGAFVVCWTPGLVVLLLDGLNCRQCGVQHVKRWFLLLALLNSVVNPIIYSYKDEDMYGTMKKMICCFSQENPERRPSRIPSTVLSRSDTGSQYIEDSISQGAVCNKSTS

[3] = test system: Vector control cells (DKO MEF, RH7777, CHO, B103); experiment: Fura-2AM Ca2+ mobilization in empty vector control cells; format: cell-based; details: read-out: vector EC50
In short: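 Cells were loaded with Fura-2AM, and transient Ca2+ mobilization was read as fluorescence on a robotic plate reader. Receptor-expressing lines were CHO (LPA4), DKO MEF (LPA2), RH7777 (LPA1/3) and B103 (LPA5). Vector controls were the same lines transduced with empty vector. […] Values are means of three assays.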

LPA1 = LPA1 (Homo sapiens, UniProt Q92633); experiment: Ca2+ mobilization antagonist screen against LPA 18:1, LPA1; format: cell-based; details: coapplied with LPA 18:1
LPA5 [4] = target: T3, LPA5 (Homo sapiens, UniProt Q9H1C0); experiment: Ca2+ mobilization antagonist screen against LPA 18:1, LPA5; format: cell-based; details: coapplied with LPA 18:1
LPA2 = LPA2 (Homo sapiens, UniProt Q9HBW0); experiment: Fura-2AM Ca2+ mobilization, agonist mode, LPA2 DKO MEF cells; format: cell-based; details: for LPA2 agonist activity (in words): Ca2+ mobilization, SAR discussion
[5] = test system: radiation-induced apoptosis; details: mice suffering from the acute hematopoietic radiation syndrome; cited from earlier work
apoptosis = details: cell-based models of apoptosis; cited from earlier work
LPA4 [6] = target: T1, LPA4; experiment: Fura-2AM Ca2+ mobilization, agonist mode, LPA4 CHO cells; format: cell-based, human; details: read-out: LPA4 Emax
LPA3 [7] = target: T2, LPA3; experiment: Fura-2AM Ca2+ mobilization, agonist mode, LPA3-expressing cells; format: cell-based; details: read-out: LPA3 Emax
LPA5 [8] = target: T3, LPA5; experiment: Fura-2AM Ca2+ mobilization, agonist mode, LPA5 B103 cells; format: cell-based; details: B103, read-out: LPA5 Emax

Sequence of LPA2 (Q9HBW0 whole entry): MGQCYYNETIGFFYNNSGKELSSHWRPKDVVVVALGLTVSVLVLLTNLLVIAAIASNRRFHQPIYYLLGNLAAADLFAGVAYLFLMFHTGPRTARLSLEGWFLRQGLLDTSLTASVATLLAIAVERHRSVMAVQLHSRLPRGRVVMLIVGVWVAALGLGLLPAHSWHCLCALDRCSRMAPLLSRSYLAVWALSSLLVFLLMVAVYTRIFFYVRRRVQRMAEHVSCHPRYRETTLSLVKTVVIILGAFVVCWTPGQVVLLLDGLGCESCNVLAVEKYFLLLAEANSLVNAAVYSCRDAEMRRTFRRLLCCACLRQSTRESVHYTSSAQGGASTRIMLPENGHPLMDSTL
T3 sequence (Q9H1C0 whole entry): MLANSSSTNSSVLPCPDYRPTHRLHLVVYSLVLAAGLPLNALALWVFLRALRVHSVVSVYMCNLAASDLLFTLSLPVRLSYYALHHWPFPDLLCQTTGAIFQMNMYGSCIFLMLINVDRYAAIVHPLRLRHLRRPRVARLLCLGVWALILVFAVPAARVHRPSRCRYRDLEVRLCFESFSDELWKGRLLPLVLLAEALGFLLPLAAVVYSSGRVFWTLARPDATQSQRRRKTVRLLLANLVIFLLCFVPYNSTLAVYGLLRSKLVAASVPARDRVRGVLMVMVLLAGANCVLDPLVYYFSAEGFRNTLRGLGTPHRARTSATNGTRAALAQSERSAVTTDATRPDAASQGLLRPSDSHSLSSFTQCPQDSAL
T1 sequence (Q8BLG2 whole entry): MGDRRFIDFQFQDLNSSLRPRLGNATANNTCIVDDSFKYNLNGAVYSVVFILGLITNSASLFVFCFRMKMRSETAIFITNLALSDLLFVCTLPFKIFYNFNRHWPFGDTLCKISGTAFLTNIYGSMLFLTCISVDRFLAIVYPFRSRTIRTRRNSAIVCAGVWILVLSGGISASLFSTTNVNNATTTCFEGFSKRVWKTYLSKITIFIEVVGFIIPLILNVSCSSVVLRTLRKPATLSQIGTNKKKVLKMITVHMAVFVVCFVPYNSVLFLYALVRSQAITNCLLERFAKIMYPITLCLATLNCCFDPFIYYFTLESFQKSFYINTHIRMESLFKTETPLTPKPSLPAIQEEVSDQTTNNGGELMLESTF
Sequence of LPA1 (Q92633 whole entry): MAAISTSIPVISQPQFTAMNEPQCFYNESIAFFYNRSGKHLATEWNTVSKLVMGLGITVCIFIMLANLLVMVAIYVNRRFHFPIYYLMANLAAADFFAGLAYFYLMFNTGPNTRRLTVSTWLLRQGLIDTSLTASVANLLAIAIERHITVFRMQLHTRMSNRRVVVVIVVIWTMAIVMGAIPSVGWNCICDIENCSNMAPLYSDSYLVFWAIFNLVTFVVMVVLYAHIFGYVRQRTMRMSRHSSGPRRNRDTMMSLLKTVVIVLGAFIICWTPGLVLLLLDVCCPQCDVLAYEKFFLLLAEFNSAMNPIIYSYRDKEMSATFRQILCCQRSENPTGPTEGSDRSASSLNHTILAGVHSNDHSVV

Compound	LPA2 agonist activity (in words) (LPA2)	EC50 [3] [µM]	also measured
O=C(O)c1ccccc1S(=O)(=O)NCCCN1C(=O)c2cccc3cccc(c23)C1=O [Compound 4, 2-(N-(3-(1,3-dioxo-1H-benzo[de]isoquinolin-2(3H)-yl)propyl)sulfamoyl)benzoic acid]		> 10	LPA4 inhibition (antagonist activity) (LPA4 [1]): without activating or inhibiting; IC50 (LPA3 [2]): > 10 µM; LPA1 inhibition (antagonist activity) (LPA1): without activating or inhibiting; LPA5 inhibition (antagonist activity) (LPA5 [4]): without activating or inhibiting; EC50 (LPA2): ~2 µM
O=C(O)c1ccccc1S(=O)(=O)NCCCCN1C(=O)c2cccc3cccc(c23)C1=O [Compound 5]		> 10	
O=C(O)c1ccccc1S(=O)(=O)NCCCCCN1C(=O)c2cccc3cccc(c23)C1=O [Compound 6]		> 10	
O=C(O)c1ccccc1S(=O)(=O)NCCCCN1C(=O)c2ccccc2C1=O [Compound 7a, 2-[4-(1,3-Dioxo-1,3-dihydroisoindol-2-yl)butylsulfamoyl]benzoic acid]		> 10	EC50 (LPA2): > 10 µM
O=C1C(=O)N(CCCCNS(=O)(=O)c2ccccc2C(=O)O)c2ccccc21 [Compound 7b, 2-(N-(4-(2,3-dioxoindolin-1-yl)butyl)sulfamoyl)benzoic acid]		> 10	EC50 (LPA2): > 10 µM
O=C(O)c1cc(Br)ccc1S(=O)(=O)NCCCCN1C(=O)c2cccc3cccc(c23)C1=O [Compound 8c]		> 10	
O=C(O)c1ccc2c(c1)S(=O)(=O)N(CCCCN1C(=O)c3cccc4cccc(c34)C1=O)C2=O [Compound 9, 2-(4-(1,3-dioxo-1H-benzo[de]isoquinolin-2(3H)-yl)butyl)-3-oxo-2,3-dihydrobenzo[d]isothiazole-6-carboxylic acid 1,1-dioxide]		> 10	
O=C(O)c1ccc(C(=O)O)c(S(=O)(=O)NCCCCN2C(=O)c3cccc4cccc(c34)C2=O)c1 [Compound 10, 2-(N-(4-(1,3-dioxo-1H-benzo[de]isoquinolin-2(3H)-yl)butyl)sulfamoyl)terephthalic acid]	considerably less potent than the compound 9	> 10	
O=C(O)c1cc(F)ccc1S(=O)(=O)NCCCCN1C(=O)c2cccc3cccc(c23)C1=O [Compound 11c]		> 10	
O=C(O)c1cc(Cl)ccc1S(=O)(=O)NCCCCN1C(=O)c2cccc3cccc(c23)C1=O [Compound 11d, 5-chloro-2-(N-(4-(1,3-dioxo-1H-benzo[de]isoquinolin-2(3H)-yl)butyl)sulfamoyl)benzoic acid]		> 10	
O=C(O)c1ccccc1SCCCN1C(=O)c2cccc3cccc(c23)C1=O [GRI-977143]		> 10	efficacy against radiation-induced apoptosis [5]: modestly efficacious; antiapoptotic efficacy (apoptosis): showed antiapoptotic efficacy
CCCCCCCC/C=C\CCCCCCCC(=O)OC[C@@H](O)COP(=O)(O)O [LPA 18:1, 1-acyl-2-hydroxy-sn-3-glycerophosphate]		> 10	Emax (LPA4 [6]): 100%; Emax (LPA3 [7]): 100%; Emax (LPA5 [8]): 100%; Emax (LPA2; MEF, read-out: LPA2 Emax): 100%

Now from value to compound, other results behind:

LPA2 agonist activity (in words) (LPA2)	Compound	EC50 [3] [µM]	also measured
very weak agonist activity	COc1ccc(C(=O)O)c(S(=O)(=O)NCCCCN2C(=O)c3cccc4cccc(c34)C2=O)c1 [Compound 8a]	> 10	
more potent than compound 4	O=C(O)c1ccc(Br)cc1S(=O)(=O)NCCCCN1C(=O)c2cccc3cccc(c23)C1=O [Compound 8b]	> 10	
abolished the activity at LPA2	O=C(O)c1cccc(S(=O)(=O)NCCCCN2C(=O)c3cccc4cccc(c34)C2=O)c1 [Compound 11a]	> 10	
abolished the activity at LPA2	O=C(O)c1ccc(S(=O)(=O)NCCCCN2C(=O)c3cccc4cccc(c34)C2=O)cc1 [Compound 11b]	> 10	
